# Published values of several laboratories.
# Compare with care: the assays were run in different laboratories.
# Target: cGMP-dependent protein kinase 1 (PRKG1, Homo sapiens, UniProt Q13976)
# Residues used in one study (Q13976 1-671): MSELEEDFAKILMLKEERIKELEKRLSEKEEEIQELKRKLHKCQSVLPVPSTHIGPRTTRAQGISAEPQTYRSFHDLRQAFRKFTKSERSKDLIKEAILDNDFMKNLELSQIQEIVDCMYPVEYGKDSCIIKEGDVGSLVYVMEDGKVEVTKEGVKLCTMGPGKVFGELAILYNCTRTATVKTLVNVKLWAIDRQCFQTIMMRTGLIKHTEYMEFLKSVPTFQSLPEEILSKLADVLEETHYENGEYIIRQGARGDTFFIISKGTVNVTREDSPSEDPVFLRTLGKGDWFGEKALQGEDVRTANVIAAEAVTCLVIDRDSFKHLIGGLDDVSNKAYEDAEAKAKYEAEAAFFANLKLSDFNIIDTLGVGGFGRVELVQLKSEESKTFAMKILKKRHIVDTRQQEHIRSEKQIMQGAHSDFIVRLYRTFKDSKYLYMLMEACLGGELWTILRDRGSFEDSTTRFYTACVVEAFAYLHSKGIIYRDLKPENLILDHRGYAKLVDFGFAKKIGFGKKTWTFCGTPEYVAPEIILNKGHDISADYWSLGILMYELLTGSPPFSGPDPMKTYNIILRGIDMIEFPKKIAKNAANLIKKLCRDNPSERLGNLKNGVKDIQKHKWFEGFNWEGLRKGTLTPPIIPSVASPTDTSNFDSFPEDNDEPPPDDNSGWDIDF
SMILES,effect on,mode,method,concentration,measurement,result
Cn1cc(-c2cc(F)cc(N3CCn4c(cc5c4CCCC5)C3=O)c2CO)cc(Nc2ccc(N3CCN(C4COC4)CC3)cn2)c1=O,enzyme activity,inhibitor,,0.1 µM,inhibition,8%
CN1CCC(c2cc(-c3ccncc3)c(-c3ccc(F)cc3)[nH]2)CC1,enzyme activity,inhibitor,,10 µM,inhibition,9%
C#Cc1n[nH]c2c(-c3cn([C@@H](C)c4ccccn4)c(=O)[nH]c3=O)cc(F)cc12,enzyme activity,inhibitor,,0.1 µM,inhibition,0.5%
Cn1cc(-c2cccc(N3CCc4c(sc5c4CC(C)(C)C5)C3=O)c2CO)cc(Nc2ccncn2)c1=O,enzyme activity,inhibitor,,1 µM,inhibition,4%
N#CC1(c2ccccn2)CCN(Cc2cc(C(=O)O)c(=O)n3ccccc23)CC1,cell-free assay,,competition with immobilised ligand,1 µM,remaining binding,98%
C#Cc1n[nH]c2c(-c3cn([C@@H](C)c4ccccc4)c(=O)[nH]c3=O)cc(F)cc12,enzyme activity,inhibitor,,0.1 µM,inhibition,5.1%
COc1cc(Nc2ncc(F)c(Nc3ccc4c(n3)NC(=O)C(C)(C)O4)n2)cc(OC)c1OC,binding,,,10 µM,inhibition,0%
Cc1nn(C)cc1-c1nc2c(N3CCN(Cc4ccc(Cl)cc4)CC3)c(Cl)cnc2[nH]1,binding,,competition with immobilised ligand,1 µM,remaining binding,100%
COc1ncccc1-c1cnn2ccc(N3CCN(C(=O)OC(C)C)CC3)nc12,binding,,competition with immobilised ligand,1 µM,remaining binding,100%
Cn1cncc1[C@](O)(COc1ccc(C#N)cc1-c1ccc(OC(F)(F)F)cc1)c1ccc(C#N)cc1,cell-free assay,,competition with immobilised ligand,1 µM,remaining binding,91%
Nc1ncc(-c2nc(N3CCOCC3)nc(N3CCOCC3)n2)c(C(F)F)n1,binding,,competition with immobilised ligand,10 µM,remaining binding,79%
